Laboratory results taken from ChEMBL document CHEMBL5029154, “Design, Synthesis, and Biological Evaluation of Organic Nitrite (NO2-) Donors as Potential Anticerebral Ischemia Agents” (J Med Chem, 2021).
In brackets after ≈: the same amount, converted by molar mass. Activity calls are given as the source filed them. The calls are words filed in the database; no cut-off is given here.

Experiments:
Cortical neurone [1] = test: (§1) Neuroprotective activity against in OGD/R-induced rat cortical neuron cytotoxicity assessed as activation of NO/cGMP/PKG pathway by measuring increase in cGMP level pretreated at 1.8 uM for 24 hrs followed by subjected to OGD for 2 hrs measured after 24 hrs under normoxic condition by ELISA; format: functional, tissue-based
Rattus norvegicus [2] = test: Neuroprotective activity against middle cerebral artery occlusion-induced ischemia-reperfusion injury Sprague-Dawley rat model assessed as increase in NQO1 expression in cerebral ischemic penumbra at 950 microg/kg, iv treated immediately reperfusion measured after 24 hrs; format: functional, organism-based; conditions: dose 950.0 µg/kg
Method in brief: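 MCAO rat brain paraffin sections (3 μm) were blocked with 10% goat serum and stained by IHC for NQO-1 and HO-1 (1:200) and phospho-Nrf2 (1:100), with DAB detection and rabbit IgG as negative control. Average optical density of positive cells was scored blinded over five fields per sample.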

Cortical neurone [3] = test: as §1, with “condition in presence of NS2028” for “condition”; format: functional, tissue-based
Rattus norvegicus [4] = test: Neuroprotective activity against middle cerebral artery occlusion-induced ischemia-reperfusion injury Sprague-Dawley rat model assessed as decrease in brain infarct volume at 95 to 9500 microg/kg, iv treated immediately reperfusion in presence of PTIO measured after 24 hrs; format: functional, organism-based; conditions: dose 95-9500 µg/kg
Method in brief: (§2)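 Male SD rats (12 weeks, 200–220 g; N = 8/group) underwent MCAO under […] (350 mg/kg) using a nylon intraluminal suture for 2 h, then reperfusion. Compound (95, 950 or 9500 μg/kg) was given iv immediately after reperfusion; where used, PTIO 1 mg/kg iv was given 30 min before. At 24 h, blinded scoring covered Longa neurological deficit, TTC infarct area/whole area, and edema from wet/dry brain weight (105 °C, 24 h).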

Rattus norvegicus [5] = test: Neuroprotective activity against middle cerebral artery occlusion-induced ischemia-reperfusion injury Sprague-Dawley rat model assessed as decrease in brain infarct volume at 95 to 9500 microg/kg, iv treated immediately reperfusion measured after 24 hrs; format: functional, organism-based; conditions: dose 95-9500 µg/kg; method in brief: as §2
Cortical neurone [6] = test: Neuroprotective activity against in OGD/R-induced rat cortical neuron cytotoxicity assessed as decrease in cell viability pretreated at 1.8 uM for 24 hrs followed by subjected to OGD for 2 hrs measured after 24 hrs under normoxic condition by MTT assay; format: functional, tissue-based
Method in brief: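 Primary rat cortical neurons from enzymatically digested cortex, plated on poly-lysine in DMEM/10% FBS for 4 h. Pretreated 24 h in neuron basal medium with 2% B27, then glucose/FBS-free DMEM at 1% O2. Returned to 10% FBS DMEM under normoxia for 24 h. Viability by MTT; three independent experiments, mean SD.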

Rattus norvegicus [7] = test: Neuroprotective activity against middle cerebral artery occlusion-induced ischemia-reperfusion injury Sprague-Dawley rat model assessed as decrease in neurologic deficit scores at 950 microg/kg, iv pretreated for 2 hrs followed by reperfusion measured after 24 hrs in presence of PTIO; format: functional, organism-based; conditions: dose 950.0 µg/kg
Method in brief: (§3)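 Male SD rats (N = 8/group) were dosed iv at 95, 950 or 9500 μg/kg 2 h before 2 h MCAO (nylon suture, chloral hydrate anesthesia), then reperfused. Where used, PTIO 1 mg/kg iv was given 30 min before compound. At 24 h, blinded assessment covered Longa deficit score, TTC-stained 2 mm sections (infarct area/whole area), and edema by wet/dry weight.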

Rattus norvegicus [8] = test: Neuroprotective activity against middle cerebral artery occlusion-induced ischemia-reperfusion injury Sprague-Dawley rat model assessed as decrease in cerebral edema degree at 95 to 9500 microg/kg, iv treated immediately reperfusion measured after 24 hrs; format: functional, organism-based; conditions: dose 95-9500 µg/kg; method in brief: as §2
[9] = Neuroprotective activity against in OGD/R-induced rat cortical neuron apoptosis assessed as late apoptotic cells pretreated at 1.8 uM for 24 hrs followed by subjected to OGD for 2 hrs measured after 24 hrs under normoxic condition by PI/FITC-H staining based flow cytometry (reference value: 6.31%); format: functional, Cortical neurone
[10] = Solubility of compound in water; format: physicochemical
Rattus norvegicus [11] = test: (§4) Neuroprotective activity against middle cerebral artery occlusion-induced ischemia-reperfusion injury Sprague-Dawley rat model assessed as increase in AuroraB + cells in cerebral ischemic penumbra at 95 to 950 microg/kg, iv treated immediately reperfusion measured after 24 hrs by immunofluoresence assay; format: functional, organism-based; conditions: dose 95-950 µg/kg
Rattus norvegicus [12] = test: Angiogenic activity in middle cerebral artery occlusion-induced ischemia-reperfusion injury Sprague-Dawley rat model assessed as tube formation in cerebral ischemic penumbra at 95 to 9500 microg/kg, iv treated immediately reperfusion measured after 7 days by immunofluoresence assay; format: functional, organism-based; conditions: dose 95-9500 µg/kg, time 7.0 day
Method in brief: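 After MCAO/reperfusion, SD rats (N = 5/group) were dosed iv immediately after reperfusion and then daily for 7 days, with or without PTIO. Paraffin brain sections (3 μm) were immunostained for CD31, Ki67 and Aurora B with DAPI. Vascular density was CD31⁺/DAPI⁺; proliferating endothelium was CD31⁺Ki67⁺/CD31⁺.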

[13] = Lipo-hydro partition coefficient, logP of compound; format: physicochemical; conditions: octanol/water
Cortical neurone [14] = test: Effect on Nrf2 mRNA transcript level in OGD/R-induced rat primary cortical neuron pretreated at 1.8 uM for 24 hrs followed by subjected to OGD for 2 hrs measured after 24 hrs under normoxic condition by RT-qPCR analysis; format: functional, tissue-based
Method in brief: (§5)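 Primary rat cortical neurons were pretreated with 1.8 μM compound for 24 h, given 2 h OGD, then 24 h normoxic culture. Nrf2, HO-1 and NQO1 mRNA were measured by RT-qPCR. Cytoplasmic and nuclear protein (30 μg/lane) were blotted for Nrf2, with lamin A and β-actin as references, and quantified by densitometry as the nuclear:cytoplasmic ratio. Three independent experiments, mean ± SD.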

Cortical neurone [15] = test: Induction of Nrf2 protein level in OGD/R-induced rat primary cortical neuron pretreated at 1.8 uM for 24 hrs followed by subjected to OGD for 2 hrs measured after 24 hrs under normoxic condition by Western blot analysis; format: functional, tissue-based; method in brief: as §5
[16] = Photostability of the compound under light at 200 uM measured after 24 hrs by HPLC analysis; format: physicochemical
Rattus norvegicus [17] = test: Neuroprotective activity against middle cerebral artery occlusion-induced ischemia-reperfusion injury Sprague-Dawley rat model assessed as decrease in cerebral infarct volume at 95 to 9500 microg/kg, iv pretreated for 2 hrs followed by reperfusion measured after 24 hrs; format: functional, organism-based; conditions: dose 95-9500 µg/kg; method in brief: as §3
[18] = GSH reactivity assessed as reaction rate measured at 1 equiv of GSH upto 24 hrs by HPLC analysis; format: ADME
Rattus norvegicus [19] = test: as §4, with “Ki67+” for “AuroraB +”, “hrs in presence of PTIO” for “hrs”; format: functional, organism-based; conditions: dose 95-950 µg/kg
Rattus norvegicus [20] = test: Neuroprotective activity against middle cerebral artery occlusion-induced ischemia-reperfusion injury Sprague-Dawley rat model assessed as increase in Ki67+ cells in cerebral ischemic penumbra at 95 to 950 microg/kg, iv treated immediately reperfusion measured after 24 hrs by immunofluoresence assay; format: functional, organism-based; conditions: dose 95-950 µg/kg
[21] = Stability of the compound in pH 7.4 saline assessed as half life at 200 uM measured after 24 hrs by HPLC analysis; format: physicochemical; conditions: saline pH 7.4, pH 7.4
Rattus norvegicus [22] = test: Neuroprotective activity against middle cerebral artery occlusion-induced ischemia-reperfusion injury Sprague-Dawley rat model assessed as decrease in cerebral edema degree at 950 microg/kg, iv pretreated for 2 hrs followed by reperfusion measured after 24 hrs in presence of PTIO; format: functional, organism-based; conditions: dose 950.0 µg/kg; method in brief: as §3

solubility [10]: 33.2 µg/mL (≈ 124 µM)
logP [13]: 0.54
Stability [16]: Stable
Activity [18]: 0.0214 h⁻¹
half-life at 200 µM [21]: 38.5 h
Compound: O=C(/C(=C/c1ccccc1)C[N+](=O)[O-])c1ccccc1
Activity (Cortical neurone [1]): Active
Activity (Rattus norvegicus [2]): Active
Activity (Cortical neurone [3]): inactive
Activity (Rattus norvegicus [4]): inactive
Activity (Rattus norvegicus [5]): Active
Activity (Cortical neurone [6]): Active
Activity (Rattus norvegicus [7]): inactive
Activity (Rattus norvegicus [8]): Active
Activity [9]: 1.72%
Activity (Rattus norvegicus [11]): Active
Activity (Rattus norvegicus [12]): Active
Activity (Cortical neurone [14]): inactive
Activity (Cortical neurone [15]): Active
Activity (Rattus norvegicus [17]): Active
Activity (Rattus norvegicus [19]): inactive
Activity (Rattus norvegicus [20]): Active
Activity (Rattus norvegicus [22]): inactive
